Screening results deposited in PubChem by Broad Institute.
Shown are actives, neighbours in structure and some others; about 1.7% of the full set was active somewhere.
Rtt109 Vps75: inhibitors of C. albicans Rtt109/Vps75 HAT, primary screen, biochemical, ThioGlo CoA-SH fluorescence, plate reader | Histone acetyltransferase RTT109 (Candida albicans (strain SC5314 / ATCC MYA-2876)), … | purified Rtt109/Vps75, 4 h | inhibition, % at 34.9 µM | actives 0.16% (n = 330,000) | AID 540336, 2011;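 active means inhibition of at least 50% in every replicate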
Target sequence (Q5AAJ8 whole entry, looked up): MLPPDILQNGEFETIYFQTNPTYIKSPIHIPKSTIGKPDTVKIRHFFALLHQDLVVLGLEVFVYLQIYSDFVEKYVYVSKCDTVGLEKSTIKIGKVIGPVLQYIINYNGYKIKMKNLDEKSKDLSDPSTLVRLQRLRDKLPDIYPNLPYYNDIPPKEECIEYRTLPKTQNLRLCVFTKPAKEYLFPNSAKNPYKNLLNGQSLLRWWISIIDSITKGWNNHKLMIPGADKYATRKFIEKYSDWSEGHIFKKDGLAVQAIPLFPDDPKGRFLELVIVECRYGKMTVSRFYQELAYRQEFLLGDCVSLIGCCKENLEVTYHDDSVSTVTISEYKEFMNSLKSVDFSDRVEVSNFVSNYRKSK
PfHsp90 yeast 2: growth inhibition of PfHsp90-expressing yeast, primary screen, antimalarial PfHsp90 inhibitor project, S. cerevisiae, BacTiter-Glo luminescence, single point, set 2 | BacTiter-Glo ATP, 48 h; yeast lacking PDR1 and PDR3 efflux regulators | inhibition, % at 9.4 µM | actives 0.32% (n = 310,000) | AID 504621, 2011;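 active means every replicate shows inhibition above about 80%, whatever the replicate mean, limit read from the data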;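 further: 0% = DMSO neutral controls and 100% = 20 µM radicicol positive controls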
FN deposition inh: inhibitors of fibronectin matrix deposition, primary screen, AH1F cells, Alexa488-fibronectin fluorescence, plate reader; AH1F fibroblasts, overnight; inhibition, % at 12.6 µM; actives 0.086% (n = 350,000);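 active means mean inhibition across replicates of 30% or more, regardless of how many single replicates reach that level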;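 further: positive control wells lacked labelled fibronectin entirely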
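Material: AH1F fibroblast monolayer depositing Alexa488-labelled fibronectin into matrix | Input: 10000 AH1F cells/well | Medium: DMEM plus 2% serum, read in PBS | Reagent: Alexa488-fibronectin, 24 nM final in well | Compound dosing: One dose per compound, pinned | Schedule: 1 h adhesion, overnight exposure | Measured by: Fluorescence at 485 nm excitation, 525 nm emission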
PglD inh: C. jejuni PglD acetyltransferase inhibitors, primary screen, biochemical, DTNB colorimetric, single point; UDP-N-acetylbacillosamine N-acetyltransferase PglD (Campylobacter jejuni); purified PglD enzyme, DTNB colorimetric CoA detection; inhibition, % at 12.5 µM; actives 0.098% (n = 360,000); in the data active means inhibition above about 16%, passing the limit was not always enough
CSC inhib: cancer stem cell viability inhibitors, primary screen, luminescence; cancer stem cell-like cells viability; inhibition, % at 7.5 µM; actives 1.1% (n = 300,000); in the data active means inhibition above about 75%; tested in HMLE shEcad cells
SKKanGAS inh: S. pyogenes SKKanGAS growth inhibitors in kanamycin, primary screen, streptokinase expression inhibitor project, SKKanGAS strain, BacTiter-Glo luminescence; 6 h; inhibition, % at 7.5 µM; actives 1.3% (n = 300,000); AID 1662, 2009;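 active means mean replicate score, as percent of positive control median, at least 50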;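 further: strain carries kanamycin resistance gene driven by streptokinase promoter and grows in 40 µg/ml kanamycin; loss of luminescence reflects streptokinase promoter inhibition or plain growth inhibition; 0% = median of DMSO wells and 100% = positive control at its reference dose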
* hit, by the source's call; ? = inconclusive; / = no result given.

SMILES	Rtt109 Vps75	PfHsp90 yeast 2	FN deposition inh	PglD inh	CSC inhib	SKKanGAS inh
CC1=NNC(=O)/C1=C\c1cn(-c2ccccc2)nc1-c1cccs1	0	110*	14	/	81*	6
CN(C)C(=O)c1cccc(-c2ccc3c(c2)[C@H]2[C@H](CCN2C(=O)Nc2cccc(F)c2)[C@@H](CO)N3C)c1	/	/	5	-2	/	/
C=CCn1c(C)cc(C(=O)CSc2nnc(NCc3ccccc3)s2)c1C	1	111*	5	-7	58	/
O=[N+]([O-])c1cccc(SSc2cccc([N+](=O)[O-])c2)c1	-6	110*	-20	0	/	/
CCCc1cc(=O)oc2cc(OCc3ccc(C(=O)O)cc3)ccc12	-3	109*	0	6	8	2
COc1ccc(/C=C/C(=O)c2ccc([N+](=O)[O-])o2)cc1	-15	15	-4	-6	?	30
O=C(C[C@@H]1CC[C@H](NC(=O)Nc2ccccc2F)[C@@H](CO)O1)NCc1ccc(Cl)cc1	/	/	-4	0	/	/
O=C(CCC(=O)Nc1ccc(Br)cc1)N/N=C/c1cc([N+](=O)[O-])ccc1O	1	3	/	/	12	56*
COc1cccc(-c2sc3ccc(OC)cc3c2C#CC(C)(C)O)c1	0	-23	1	6	118*	/
CCOC(=O)C1CCCN(C2CC(=O)N(c3cccc(C(F)(F)F)c3)C2=O)C1 (stereo not drawn)	-3	120*	-13	2	10	0
Cc1ccc(/C=C2\SC(=S)N(C(Cc3ccccc3)C(=O)O)C2=O)cc1 (stereo not drawn)	62*	11	-8	-1	20	21
CCS(=O)(=O)Nc1ccc2c(c1)C(=O)N(C)C[C@H](OC)[C@@H](C)CN(C(=O)C1CCC1)[C@@H](C)CO2	/	/	/	1	/	/
COc1ccc(C(=O)NC(=S)NNC(=O)c2ccc(NC(C)=O)cc2)cc1Br	-1	-8	4	/	-16	70*
OCCOCCn1c(C(CO)Nc2nc(-c3cccc(Br)c3)cs2)nc2ccccc21 (stereo not drawn)	-15	/	-4	2	10	23
CCCNC(=O)Nc1ccc2c(c1)OC[C@H](C)N(CC1CCCC1)C[C@H](C)[C@@H](OC)CN(C)C2=O	/	/	-8	/	/	/
C=CCn1c(O)c(N=Nc2ccccc2O)c2ccccc21	1	195*	-3	1	96*	/
O=C(Nc1ccc(Nc2ccccc2)cc1)C(Cl)Cl	0	17	/	/	6	1
Fc1cccc2sc(Nc3nc4cc5c(cc4s3)OCO5)nc12	5	-14	9	3	63	53*
CC1(C)CC2(CC(c3ccccc3F)c3ccc(O)c(O)c3O2)NC(=S)N1 (stereo not drawn)	175*	-1	-3	/	-12	10
C[C@@H]1CCCCO[C@@H](CN(C)CC2CCCCC2)[C@H](C)CN([C@H](C)CO)C(=O)c2cc(NC(=O)Nc3ccccc3)ccc2O1	/	/	1	1	/	/
COc1ccc(Cc2nnc(NC(=O)c3ccc(OC)c(OC)c3)s2)cc1	-2	-7	6	-8	-7	-1
Cc1nnc(SCC2=C(C(=O)O)N3C(=O)C(NC(=O)COc4ccc(F)cc4)C3SC2)s1 (stereo not drawn)	8	19	0	0	1	/
COc1ccccc1Nc1nc(-c2cccc([N+](=O)[O-])c2)cs1	11	-5	1	/	74	-20
O=C(CSc1nc(N2CCOCC2)nc(N2CCOCC2)n1)Nc1cccc(C(F)(F)F)c1	-5	3	2	-3	-5	54*
Cc1ccc(S(=O)(=O)N[C@H]2C=C[C@@H](CC(=O)NC3CCCCC3)O[C@@H]2CO)cc1	/	/	-8	2	/	/
SMILES	Rtt109 Vps75	PfHsp90 yeast 2	FN deposition inh	PglD inh	CSC inhib	SKKanGAS inh
O=C(CCN1C(=O)C2CC=CCC2C1=O)Nc1cccc(S(=O)(=O)N2CCCCC2)c1 (stereo not drawn)	-4	-9	3	0	-2	/
O=C(/C=C/c1ccccc1)CCN1CCCCC1	4	117*	22	0	/	/
C/C(=N/NC(=O)c1cc2ccccc2cc1O)C1C(=O)c2ccccc2C1=O	-2	-21	-3	-3	48	83*
Cc1ccc(C(=O)NCC(=O)OCC(=O)Nc2cc(C)c(C)cc2[N+](=O)[O-])cc1	7	-10	/	-1	-11	10
COc1ccc(C(=O)N/N=C/c2ccc3cccc(O)c3n2)cc1	-3	14	0	/	3	16
CN1C(=O)/C(=N/OC(=O)c2ccccc2)c2ccccc21	13	137*	/	/	-3	5
FC(F)(F)c1cccc(NC(=S)NNC(=S)Nc2cccc(C(F)(F)F)c2)c1	/	/	/	/	110*	101*
Cc1ccc(-c2ccc(CCC(=O)O)o2)cc1	3	-25	3	0	13	4
CN1C(=O)c2cc(NC(=O)c3cnccn3)ccc2OC[C@H]2O[C@@H](CC(=O)NC3CCC3)CC[C@H]21	/	/	-4	0	/	/
O=C(NC12CC3CC(CC(C3)C1)C2)c1ccc(Br)o1	9	13	-11	3	-5	2
Cc1cc(C(=O)Nc2cccc3c2O[C@H](CN(C)C(=O)Nc2ccccc2)[C@H](C)CN([C@@H](C)CO)C3=O)n(C)n1	/	/	/	0	/	/
COc1ccc(Nc2nc(Nc3ccc(OC)cc3)nc(-n3[nH]c(=O)c(C)c3C)n2)cc1	-1	/	/	1	9	87*
O=C(NC1CCCCCC1)c1ccc(Br)o1	-13	4	-9	-6	-5	1
CCN(CC)CCCNc1ccc(-c2nnc(-c3ccc(OCC(C)C)cc3)o2)cn1	22	21	9	-3	103*	13
O=C(c1ccccc1)c1ccc2nc(-c3ccc(NC(=O)c4ccccc4Br)cc3)[nH]c2c1	-3	4	/	2	/	28
Cc1ccccc1/C=C/C(=O)NCC(=O)N1CCC(N(C)C2CCCCC2C)CC1 (stereo not drawn)	60*	7	-5	/	/	4
COc1ccc(Oc2c(-c3ccc(O)cc3O)n[nH]c2C)cc1	/	9	2	6	-6	-9
CCCOc1ccc(C(=O)NNC(=S)NC(=O)CC)cc1	-4	74	/	-5	24	106*
CCCCCOC(=O)Cn1c(=O)oc2ccccc21	10	11	-2	3	0	-4
